Assay results from ChEMBL document CHEMBL4007414, “Design, Synthesis, Structure-Activity Relationship Studies, and Three-Dimensional Quantitative Structure-Activity Relationship (3D-QSAR) Modeling of a Series of O-Biphenyl Carbamates as Dual Modulators of Dopamine D3 Receptor and Fatty Acid Amide Hydrolase” (J Med Chem, 2017).
Calls of active or inactive are those of the source. The calls are words filed in the database; no cut-off is given here.

Assays:
[1] = target: T1, Fatty-acid amide hydrolase 1 (Homo sapiens, UniProt O00519); test: Inhibition of human FAAH1 expressed in HEK293 cell membrane-enriched lysate using AMC arachidonyl amide as substrate preincubated for 50 mins followed by substrate addition measured after 4 hrs by fluorescence analysis
T1 sequence (O00519 whole entry): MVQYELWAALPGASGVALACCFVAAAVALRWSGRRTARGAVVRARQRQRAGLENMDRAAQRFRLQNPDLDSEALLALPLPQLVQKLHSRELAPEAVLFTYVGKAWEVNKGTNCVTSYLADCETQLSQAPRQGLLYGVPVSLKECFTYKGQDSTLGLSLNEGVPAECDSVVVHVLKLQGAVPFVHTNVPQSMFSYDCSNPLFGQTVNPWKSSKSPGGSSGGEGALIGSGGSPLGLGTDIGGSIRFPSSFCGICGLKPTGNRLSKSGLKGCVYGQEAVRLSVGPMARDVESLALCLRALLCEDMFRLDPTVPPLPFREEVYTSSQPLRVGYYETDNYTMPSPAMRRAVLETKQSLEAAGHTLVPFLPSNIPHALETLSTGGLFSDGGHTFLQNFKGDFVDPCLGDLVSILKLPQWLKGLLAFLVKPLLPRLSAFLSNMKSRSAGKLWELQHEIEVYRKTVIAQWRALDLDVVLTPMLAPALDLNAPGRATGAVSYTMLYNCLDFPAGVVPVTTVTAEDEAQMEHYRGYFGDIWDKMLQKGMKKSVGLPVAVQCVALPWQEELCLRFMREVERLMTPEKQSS
Method in brief: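 Membrane-enriched lysate (2,5 μg) from HEK293 cells stably expressing human FAAH-1, pre-incubated 50 min with compound or 2,5% DMSO vehicle in 50 mM Tris-HCl pH 7.4, 0.05% fatty acid-free BSA. Then 1 μM AMC arachidonyl amide added, 4 h at 37 °C.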

D(3) dopamine receptor [2] = target: T2, D(3) dopamine receptor (Homo sapiens, UniProt P35462); test: Agonist activity at recombinant human dopamine D3 receptor expressed in CHO-K1 cells assessed as […] in cAMP accumulation after 30 mins by HTRF assay; type: functional, cell-based
T2 sequence (P35462 whole entry): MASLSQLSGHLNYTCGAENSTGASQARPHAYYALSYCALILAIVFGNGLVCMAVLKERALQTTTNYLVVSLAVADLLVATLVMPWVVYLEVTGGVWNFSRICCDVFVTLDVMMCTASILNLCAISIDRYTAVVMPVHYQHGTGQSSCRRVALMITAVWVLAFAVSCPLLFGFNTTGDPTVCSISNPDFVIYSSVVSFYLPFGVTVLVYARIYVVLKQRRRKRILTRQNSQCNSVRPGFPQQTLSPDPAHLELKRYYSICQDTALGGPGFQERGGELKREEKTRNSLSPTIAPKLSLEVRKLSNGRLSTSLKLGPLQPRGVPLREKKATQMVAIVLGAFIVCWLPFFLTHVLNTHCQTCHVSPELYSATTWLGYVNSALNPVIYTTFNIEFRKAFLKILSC

D(3) dopamine receptor [3] = target: T2, D(3) dopamine receptor; test: Agonist activity at recombinant human dopamine D3 receptor expressed in CHO-K1 cells assessed as […] in cAMP accumulation after 30 mins by HTRF assay relative to dopamine; type: functional, cell-based
D(2) dopamine receptor [4] = target: T3, D(2) dopamine receptor (Homo sapiens, UniProt P14416); test: Agonist activity at human dopamine D2 receptor-short expressed in CHO-K1 cells assessed as reduction in adenylyl cyclase activator NKH 477 induced cAMP accumulation preincubated for 10 mins followed by NKH 477 addition by HTRF assay; type: functional, cell-based
T3 sequence (P14416 whole entry): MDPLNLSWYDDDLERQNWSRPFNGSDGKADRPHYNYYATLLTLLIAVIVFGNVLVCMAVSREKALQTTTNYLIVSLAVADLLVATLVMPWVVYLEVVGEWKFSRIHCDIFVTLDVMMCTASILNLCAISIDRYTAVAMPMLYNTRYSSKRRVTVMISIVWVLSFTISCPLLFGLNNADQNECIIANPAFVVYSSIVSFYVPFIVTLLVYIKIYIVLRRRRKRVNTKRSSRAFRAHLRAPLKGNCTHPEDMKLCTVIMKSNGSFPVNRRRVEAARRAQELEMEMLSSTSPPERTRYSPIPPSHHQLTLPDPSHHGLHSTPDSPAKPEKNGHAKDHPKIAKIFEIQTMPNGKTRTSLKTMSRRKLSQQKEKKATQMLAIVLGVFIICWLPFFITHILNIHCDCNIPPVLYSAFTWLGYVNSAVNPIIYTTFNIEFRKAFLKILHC

D(2) dopamine receptor [5] = target: T3, D(2) dopamine receptor; test: Agonist activity at human dopamine D2 receptor-short expressed in CHO-K1 cells assessed as reduction in adenylyl cyclase activator NKH 477 induced cAMP accumulation preincubated for 10 mins followed by NKH 477 addition by HTRF assay relative to dopamine; type: functional, cell-based
[6] = target: T4, Monoglyceride lipase (Homo sapiens) (UniProt Q99685); test: Irreversible inhibition of human MAGL after 1 hr by LC-MS/MS analysis
T4 sequence (whole entry): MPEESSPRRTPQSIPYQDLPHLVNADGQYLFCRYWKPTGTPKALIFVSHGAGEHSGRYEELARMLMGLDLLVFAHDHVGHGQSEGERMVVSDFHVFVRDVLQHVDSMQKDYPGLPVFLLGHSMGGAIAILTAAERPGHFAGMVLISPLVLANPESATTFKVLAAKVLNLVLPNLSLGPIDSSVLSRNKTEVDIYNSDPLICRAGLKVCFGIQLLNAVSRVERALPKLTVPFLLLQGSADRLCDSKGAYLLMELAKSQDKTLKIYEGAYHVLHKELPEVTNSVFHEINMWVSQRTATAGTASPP

[7] = target: 5-hydroxytryptamine receptor 1B (Rattus norvegicus) (UniProt P28564); test: Displacement of [125I]CYP from 5HT-1B receptor in OFA rat cortical membranes at 10 to 100 nM after 90 mins by scintillation counting; type: cell membranes
Chain of 5-hydroxytryptamine receptor 1B (Rattus norvegicus) (P28564 whole entry): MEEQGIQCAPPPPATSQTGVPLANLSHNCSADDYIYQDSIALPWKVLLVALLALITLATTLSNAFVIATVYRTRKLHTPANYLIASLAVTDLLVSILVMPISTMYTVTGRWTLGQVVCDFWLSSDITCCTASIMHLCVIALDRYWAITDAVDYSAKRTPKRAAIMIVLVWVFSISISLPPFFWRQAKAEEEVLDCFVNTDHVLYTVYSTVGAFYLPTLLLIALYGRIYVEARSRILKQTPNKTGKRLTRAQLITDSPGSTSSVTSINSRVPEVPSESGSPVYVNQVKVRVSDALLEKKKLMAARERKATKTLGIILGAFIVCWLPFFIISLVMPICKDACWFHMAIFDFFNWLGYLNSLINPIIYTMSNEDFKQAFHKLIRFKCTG

[8] = Half life in rat plasma at 2 uM by UPLC-MS analysis; type: ADME, cell-free
Method in brief: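 Compound at 2 μM final in rat plasma with 5% DMSO, incubated at 37 °C. Samples taken at 0, 5, 15, 30, 60 and 120 min and quenched in cold acetonitrile with internal standard.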

Brain = test: Total drug uptake in Sprague-Dawley rat brain at 10 mg/kg, po by UPLC-MS analysis; type: ADME, organism-based; conditions: in vivo, read-out: Drug uptake
Method in brief: (§1)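 Male Sprague-Dawley rats, three per time point, dosed orally at 10 mg/kg in PEG400/Tween 80/saline 10/10/80. Brains taken at 1 h and 4 h, homogenized in RIPA buffer and extracted with cold acetonitrile plus internal standard. Compound quantified by UPLC-MS/MS; protein measured by BCA.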

[9] = Volume of distribution in Sprague-Dawley rat plasma at 3 mg/kg, iv by UPLC-MS analysis; type: ADME, organism-based
Method in brief: (§2)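 Cannulated male Sprague-Dawley rats (175–200 g), three per dose, dosed IV at 3 mg/kg or PO at 10 mg/kg in PEG400/Tween 80/saline 10/10/80. Blood taken IV at 0–240 min and PO at 0–1440 min. Plasma extracted with cold acetonitrile plus internal standard and analysed by UPLC-MS/MS against a 1 nM–10 μM calibration. PK parameters derived from time/concentration profiles.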

[10] = Half life in rat liver microsomes at […] by UPLC-MS analysis; type: ADME, microsome
[11] = Clearance in Sprague-Dawley rat plasma at 3 mg/kg, iv by UPLC-MS analysis; type: ADME, organism-based; method in brief: as §2
[12] = target: Beta-2 adrenergic receptor (Homo sapiens) (UniProt P07550); test: Displacement of [3H](-)CGP12177 from beta2 adrenergic receptor (unknown origin) at 10 to 100 nM by scintillation counting
Chain of Beta-2 adrenergic receptor (Homo sapiens) (P07550 whole entry, looked up): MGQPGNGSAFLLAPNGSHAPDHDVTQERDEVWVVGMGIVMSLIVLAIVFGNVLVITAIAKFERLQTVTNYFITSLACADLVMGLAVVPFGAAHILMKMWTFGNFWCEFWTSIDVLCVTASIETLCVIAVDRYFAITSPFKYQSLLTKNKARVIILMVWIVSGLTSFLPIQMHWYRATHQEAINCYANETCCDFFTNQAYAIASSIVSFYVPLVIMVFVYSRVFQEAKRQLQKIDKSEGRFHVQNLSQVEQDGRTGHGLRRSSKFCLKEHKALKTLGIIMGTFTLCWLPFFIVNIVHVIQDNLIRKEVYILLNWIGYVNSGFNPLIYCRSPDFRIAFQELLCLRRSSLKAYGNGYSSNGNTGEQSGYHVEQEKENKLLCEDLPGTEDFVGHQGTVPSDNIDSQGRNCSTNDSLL

[13] = Tmax in Sprague-Dawley rat brain at 10 mg/kg, po by UPLC-MS analysis; type: ADME, organism-based; method in brief: as §1
[14] = Elimination half life in Sprague-Dawley rat plasma at 3 mg/kg, iv by UPLC-MS analysis; type: ADME, organism-based; conditions: read-out: beta t1/2; method in brief: as §2
[15] = Tmax in Sprague-Dawley rat plasma at 3 mg/kg, iv by UPLC-MS analysis; type: ADME, organism-based; method in brief: as §2
[16] = Oral bioavailability in Sprague-Dawley rat […] at 10 mg/kg by UPLC-MS analysis; type: ADME, organism-based
[17] = Cmax in Sprague-Dawley rat brain at 10 mg/kg, po by UPLC-MS analysis; type: ADME, organism-based; set-up: dose 10 mg/kg, route oral; method in brief: as §1
[18] = AUC in Sprague-Dawley rat brain at 10 mg/kg, po by UPLC-MS analysis; type: ADME, organism-based; method in brief: as §1
[19] = target: Beta-1 adrenergic receptor (Homo sapiens) (UniProt P08588); test: Displacement of [3H](-)CGP12177 from human beta1 adrenergic receptor expressed in HEK293 cells at 10 to 100 nM after 45 mins by scintillation counting; type: cell-based
Chain of Beta-1 adrenergic receptor (Homo sapiens) (P08588 whole entry, looked up): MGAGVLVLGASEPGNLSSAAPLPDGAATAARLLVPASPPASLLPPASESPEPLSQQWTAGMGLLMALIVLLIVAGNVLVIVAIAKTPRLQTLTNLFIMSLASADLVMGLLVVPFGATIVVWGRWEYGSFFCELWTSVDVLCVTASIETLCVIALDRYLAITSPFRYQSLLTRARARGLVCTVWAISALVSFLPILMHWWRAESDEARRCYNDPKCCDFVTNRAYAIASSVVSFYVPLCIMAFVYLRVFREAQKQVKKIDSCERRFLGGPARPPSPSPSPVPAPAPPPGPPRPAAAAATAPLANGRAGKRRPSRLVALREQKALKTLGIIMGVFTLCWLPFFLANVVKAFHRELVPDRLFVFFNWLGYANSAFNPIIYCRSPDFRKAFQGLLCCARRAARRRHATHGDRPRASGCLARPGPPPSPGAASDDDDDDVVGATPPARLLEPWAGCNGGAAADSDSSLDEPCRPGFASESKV

[20] = target: T5, 5-hydroxytryptamine receptor 1A (Homo sapiens) (UniProt P08908); test: Displacement of [3H]8-OH-DPAT from human 5HT-1A receptor expressed in Sf9 insect cells at 100 nM after 60 mins by scintillation counting
T5 sequence (whole entry): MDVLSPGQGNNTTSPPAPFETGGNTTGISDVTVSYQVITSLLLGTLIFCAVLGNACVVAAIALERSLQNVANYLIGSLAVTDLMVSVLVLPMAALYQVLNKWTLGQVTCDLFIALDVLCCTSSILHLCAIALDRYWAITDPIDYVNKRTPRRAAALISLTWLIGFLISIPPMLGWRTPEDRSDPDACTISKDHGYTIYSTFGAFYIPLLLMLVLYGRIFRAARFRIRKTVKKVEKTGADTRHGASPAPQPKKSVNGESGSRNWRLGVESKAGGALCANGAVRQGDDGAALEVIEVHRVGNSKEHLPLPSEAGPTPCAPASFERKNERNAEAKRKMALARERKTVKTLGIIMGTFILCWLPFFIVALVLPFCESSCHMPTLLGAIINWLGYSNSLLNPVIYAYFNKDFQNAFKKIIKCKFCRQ

[21] = Cmax in Sprague-Dawley rat plasma at 10 mg/kg, po by UPLC-MS analysis; type: ADME, organism-based; set-up: dose 10 mg/kg, route oral; method in brief: as §2
[22] = Cmax in Sprague-Dawley rat plasma at 3 mg/kg, iv by UPLC-MS analysis; type: ADME, organism-based; set-up: dose 3 mg/kg, route intravenous; method in brief: as §2
Homo sapiens = species on record: Homo sapiens; test: Ratio of EC50 for human dopamine D2 receptor-short expressed in CHO-K1 cells to EC50 for recombinant human dopamine D3 receptor expressed in CHO-K1 cells; type: cell-based

Work on `COc1cc(OC(=O)NCCCCN2CCN(c3cccc(Cl)c3Cl)CC2)ccc1-c1ccccc1` yielded an IC50 [1] of 4.3 nM, an EC50 (D(3) dopamine receptor [2]) of 1.66 nM and an Efficacy (D(3) dopamine receptor [3]) of 32%.
In the case of `O=C(NCCCN1CCN(c2cccc(Cl)c2Cl)CC1)Oc1ccc2c(c1)[nH]c1ccccc12`, the Efficacy (D(3) dopamine receptor [3]) is reported as greater than 90%.
In the case of `O=C(NCCCCN1CCN(c2cccc(Cl)c2Cl)CC1)Oc1ccc2c(c1)[nH]c1ccccc12`, the Efficacy (D(3) dopamine receptor [3]) is reported as greater than 90%.
`NC(=O)c1cccc(-c2ccc(OC(=O)NCCCCN3CCN(c4ccccc4)CC3)cc2)c1` gave an Efficacy (D(3) dopamine receptor [3]) of 88%.
`O=C(NCCCCN1CCN(c2ccccc2C(F)(F)F)CC1)Oc1ccc(-c2ccccc2)cc1` gave an IC50 [1] of 20.7 nM, an EC50 (D(3) dopamine receptor [2]) of 1200 nM and an Efficacy (D(3) dopamine receptor [3]) greater than 90%.
With `NC(=O)c1cccc(-c2ccc(OC(=O)NCCCCN3CCN(c4ccccc4C(F)(F)F)CC3)cc2)c1` the Activity (D(2) dopamine receptor [4]) was “inactive”.
For `NC(=O)c1cccc(-c2ccc(OC(=O)NCCCCN3CCN(c4cccc(Cl)c4Cl)CC3)cc2F)c1`, the IC50 [1] was 1 nM, the Efficacy (D(3) dopamine receptor [3]) was 74% and the EC50 (D(2) dopamine receptor [4]) was 13.7 nM. The Efficacy (D(2) dopamine receptor [5]) was 40.4%.
With `Cl.O=C(NCCCCN1CCN(c2cccc(Cl)c2Cl)CC1)Oc1ccc(-c2ccccc2)cc1` the inhibition [6] was “inactive”, the inhibition [7] was “inactive” and the half-life at 2 µM [8] was 1.62 h. The concentration (Brain) was 391 nM, the Vd [9] was 23.7 L/kg and the half-life at […] [10] was greater than 1 h. For the same compound, the clearance [11] was 110 mL/min/kg, the inhibition [12] was “inactive” and the Tmax [13] was 4 h. For the same compound, the half-life [14] was 2.42 h, the Tmax [15] was 5 min and the bioavailability [16] was 21%. The Cmax [17] was 37 ng/mL, the AUC [18] was 1.41 ng·h/mL and the inhibition [19] was “inactive”. For the same compound, the inhibition [20] was 60.4%, the Cmax [21] was 54 ng/mL and the Cmax [22] was 500 ng/mL.
With `COc1ccccc1N1CCN(CCCCNC(=O)Oc2ccc3c(c2)[nH]c2ccccc23)CC1` the Efficacy (D(3) dopamine receptor [3]) was 66%, the EC50 (D(2) dopamine receptor [4]) was 57.9 nM and the Ratio EC50 (Homo sapiens) was 4.8. It also gave an Efficacy (D(2) dopamine receptor [5]) of 44%.
